CHOP inhibitor: blocks CHOP induction under ER stress; CHO-K1 CHOP-promoter luciferase, tunicamycin-induced, 15-18 h; inhibition, % at 10 µM; hit rate 3.8% among 220,000; AID 2732;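 active = compounds that reduced the stress-induced luciferase reporter signal by more than about 70% of percent inhibition, limit read from the data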
HCV NS3 hel inh: inhibitors of Hepatitis C virus NS3 helicase. hit rate 0.56% among 290,000. AID 1800. NS3 helicase DNA unwinding, Cy5 molecular beacon fluorescence. inhibition, % at 10.9 µM;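 active = inhibition above the mean of all tested compounds plus 3 SD, set per campaign, cut at about 35% in these data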
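Material: hepatitis C virus NS3 helicase domain fragment enzyme; measured by: Cy5 fluorescence, 0 and 60 min reads; control set: DMSO and thioflavine S; incubation: 60 min unwinding reaction at 25 °C after ATP addition; read-out basis: % inhibition from 60/0 min fluorescence ratio, DMSO 0%, thioflavine S 100%; repeats: singlicate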
PfM18AAP inh-1: PfM18AAP enzyme inhibition | recombinant PfM18AAP, H-Glu-NHMec fluorogenic cleavage | hit rate 1.2% among 290,000 | inhibition, % at 7.35 µM;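 active = inhibition above the campaign mean inhibition over all tested compounds plus 3 SD, cut at about 28% in these data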
CHOP UPR activ: apoptotic UPR (CHOP) activation; CHO-CHOP luciferase reporter, luminescence; percent of tunicamycin response over DMSO baseline; activation, % at 10 µM; hit rate 0.34% among 330,000; AID 449763;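 active = at 10 µM dose, activation of 40% or more, normalized to positive control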
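System: CHO-CHOP luciferase reporter cell line | Buffer or medium: F12 medium containing 10% fetal bovine serum | Doses: One dose, 10 µM in 0.5% DMSO | Times: 6 h compound exposure at 37 °C after overnight seeding | Signal: Luciferase luminescence | Read-out: % activation vs tunicamycin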
UPR XBP1 act: adaptive UPR (XBP1) activation; CHO-XBP1 luciferase reporter, IRE1-XBP1 UPR activation, luminescence; percent of tunicamycin response, DMSO as zero; activation, % at 20 µM; hit rate 0.33% among 330,000; AID 463104;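 active = versus positive control, 20 µM dose yields 30% or more activation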
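Material: CHO-XBP1 cells stably carrying IRE1-XBP1-driven luciferase reporter | Medium: F12 with 10% serum | Compound dosing: 20 µM single concentration, DMSO 1% | Incubation: Overnight seeding at 37 °C, 6 h compound treatment at 37 °C | Detection: Steady-Glo luminescence read | Read-out basis: % activation of reporter signal versus tunicamycin and DMSO controls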
p97 ATPase inh: human p97 ATPase inhibition. recombinant p97 ATPase, Kinase-Glo ATP luminescence, 3 h. inhibition, % at 8 µM. hit rate 0.42% among 220,000; in the data active = inhibition above about 15%
Target sequence (P55072 whole entry, looked up): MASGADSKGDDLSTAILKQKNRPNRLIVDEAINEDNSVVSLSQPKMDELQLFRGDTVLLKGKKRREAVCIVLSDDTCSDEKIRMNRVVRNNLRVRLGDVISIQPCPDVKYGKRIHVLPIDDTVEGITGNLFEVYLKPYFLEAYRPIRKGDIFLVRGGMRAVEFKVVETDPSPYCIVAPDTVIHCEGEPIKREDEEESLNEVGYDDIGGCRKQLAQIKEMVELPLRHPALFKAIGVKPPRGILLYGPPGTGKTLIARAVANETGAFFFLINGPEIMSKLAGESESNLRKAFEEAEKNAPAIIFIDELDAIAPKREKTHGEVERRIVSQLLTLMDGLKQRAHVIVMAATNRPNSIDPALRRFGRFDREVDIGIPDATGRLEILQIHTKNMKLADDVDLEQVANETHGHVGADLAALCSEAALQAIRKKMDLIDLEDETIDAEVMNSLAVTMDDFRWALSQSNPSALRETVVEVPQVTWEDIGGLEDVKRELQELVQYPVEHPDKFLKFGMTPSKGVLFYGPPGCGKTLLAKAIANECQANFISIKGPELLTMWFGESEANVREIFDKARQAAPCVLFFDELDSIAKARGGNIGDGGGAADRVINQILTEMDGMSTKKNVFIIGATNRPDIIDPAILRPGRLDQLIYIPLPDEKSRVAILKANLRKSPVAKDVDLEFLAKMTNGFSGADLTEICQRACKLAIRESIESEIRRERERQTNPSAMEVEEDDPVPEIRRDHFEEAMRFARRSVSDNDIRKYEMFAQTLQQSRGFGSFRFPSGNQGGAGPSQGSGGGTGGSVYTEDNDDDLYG
p97 confirm: confirmation of human p97 ATPase inhibitors; inhibition, % at 8 µM; hit rate 44% among 760; shares compounds with p97 ATPase inh; recombinant p97 ATPase, Kinase-Glo ATP luminescence;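 active = percent inhibition of p97 ATPase above a set limit, the primary screen's mean plus 3 SD, cut at about 15% in these data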
NS3 helicase cf: confirmation of Hepatitis C virus NS3 helicase inhibitors; hit rate 31% among 1,600; inhibition, % at 10.9 µM; shares compounds with HCV NS3 hel inh; NS3 helicase DNA unwinding, Cy5 molecular beacon fluorescence;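 active = inhibition above the mean of all tested compounds plus 3 SD, cutoff set per campaign, cut at about 36% in these data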
FID counter trip: counter-screen for HCV NS3 helicase inhibitors: DNA intercalator displacement; shares compounds with HCV NS3 hel inh; DNA fluorescent intercalator displacement, fluorescence; inhibition, % at 7.9 µM; hit rate 4% among 1,600; in the data active = inhibition above about 37%;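 note: higher means more displacement of ethidium bromide from the DNA hairpin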
FID counter DR: DNA intercalator displacement in dose response; shares compounds with HCV NS3 hel inh; fluorescent intercalator displacement from DNA, fluorescence; IC50, µM; 120 tested, under 10 active; call rule not given here
PfM18AAP inh-2: PfM18AAP inhibition, confirmation | shares compounds with PfM18AAP inh-1 | recombinant PfM18AAP, H-Glu-NHMec fluorogenic cleavage | inhibition, % at 7.35 µM | hit rate 28% among 2,400 | AID 2170;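 active = mean inhibition over replicate wells above the hit cutoff set for the earlier primary screen, cut at about 29% in these data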
CTSL1 counter: Cathepsin L (human) inhibition, confirmation; 2,400 tested, under 10 active; inhibition, % at 5.96 µM; shares compounds with PfM18AAP inh-1; purified cathepsin L1, Z-Leu-Arg-MCA fluorescence; AID 2178;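 active = average inhibition across replicates above the hit cutoff set in the earlier primary screen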
Each line names hits and unclear results; the compound was inactive in the other large screens (follow-up assays come after a bar, where shown). A selection: hits, their analogues and other compounds. The true share with any hit is near 4.5%.

CCOC(=O)C1CCN(C(=O)CCc2c(C)nc3cc(-c4ccccc4)nn3c2C)CC1	none
N=C1/C(=C\c2ccc(SCc3ccco3)o2)C(=O)N=C2SC=NN12	HCV NS3 hel inh 53, p97 ATPase inh 18 | p97 confirm 16 | NS3 helicase cf 63 | FID counter trip inactive
CC(=O)Oc1cc2c3c(c1)/C(=C1/SC(=S)NC1=O)C(=O)N3C(C)(C)C=C2C	HCV NS3 hel inh 53, p97 ATPase inh 25 | p97 confirm 45 | NS3 helicase cf 80 | FID counter trip inactive
O=c1c(-c2ccc([N+](=O)[O-])cc2)coc2c(O)c(O)ccc12	PfM18AAP inh-1 45, p97 ATPase inh 18 | p97 confirm 24 | PfM18AAP inh-2 inactive | CTSL1 counter inactive
CN(C)S(=O)(=O)c1cccc(NC(=S)N/N=C/c2ccc(O)c(O)c2O)c1	HCV NS3 hel inh 41, PfM18AAP inh-1 49, p97 ATPase inh 16 (no result: CHOP UPR activ, UPR XBP1 act) | p97 confirm 20 | NS3 helicase cf inactive | FID counter trip 50 | PfM18AAP inh-2 40 | CTSL1 counter inactive
C=C1c2cccc(O)c2C(O)=C2C(=O)[C@]3(O)C(O)=C(C(N)=O)C(=O)[C@@H](N(C)C)[C@@H]3[C@@H](O)[C@H]12	HCV NS3 hel inh 85, p97 ATPase inh 63 | p97 confirm inactive | NS3 helicase cf 55 | FID counter trip inactive | FID counter DR inactive
CCCCn1c(NC(=O)c2ccccc2Cl)c(C#N)c2nc3ccccc3nc21	HCV NS3 hel inh 47, p97 ATPase inh 29 | p97 confirm 40 | NS3 helicase cf 69 | FID counter trip inactive
CC(C)Cc1cc(C(=O)Nc2sc3c(c2C#N)CCC3)no1	none
O=C(O)c1ccc(N=Nc2c(O)ccc3ncccc23)cc1	none (no result: CHOP inhibitor, p97 ATPase inh)
Cc1c(Br)c(=O)oc2c(Br)c(O)c(O)cc12	PfM18AAP inh-1 39, p97 ATPase inh 24 (no result: CHOP UPR activ, UPR XBP1 act) | p97 confirm 31 | PfM18AAP inh-2 inactive | CTSL1 counter inactive
Cc1ccccc1-c1nnnn1C1CCS(=O)(=O)C1 (configuration not stated)	none
CCN(CC)S(=O)(=O)c1ccc(Cl)c(C(=O)OC2CC(C)OC2=O)c1 (configuration not stated)	none (no result: CHOP inhibitor, p97 ATPase inh)
CC(C)N1C(=O)CC(Nc2cccc3cccc(N)c23)C1=O (configuration not stated)	HCV NS3 hel inh 40, p97 ATPase inh 18 (no result: CHOP UPR activ, UPR XBP1 act) | p97 confirm inactive | NS3 helicase cf inactive | FID counter trip inactive
C#CCOc1ccc(Cl)cc1/C=N/O	none
COc1ccccc1Cn1c(=S)[nH]c2cc(C(=O)NCC3CCCO3)ccc2c1=O (configuration not stated)	none
O=C(Nc1ccc(Nc2ccncc2)cc1)c1ccc(Nc2ccnc3ccc([N+](=O)[O-])cc23)cc1	HCV NS3 hel inh 53, p97 ATPase inh 34 (no result: CHOP UPR activ, UPR XBP1 act) | p97 confirm 24 | NS3 helicase cf 78 | FID counter trip 103
CCn1c2ccccc2c2c3ncc4cccn4c3ccc21	HCV NS3 hel inh 44, p97 ATPase inh 15 | p97 confirm inactive | NS3 helicase cf inactive | FID counter trip 50
Cc1nnc(N/N=C\c2ccc(-c3ccccc3[N+](=O)[O-])o2)n1N	PfM18AAP inh-1 43, p97 ATPase inh 17 (no result: CHOP UPR activ, UPR XBP1 act) | p97 confirm inactive | PfM18AAP inh-2 inactive | CTSL1 counter inactive
Cc1nc2ccccc2c(=O)n1/N=C/c1cn[nH]c1-c1ccccc1	none
O=C(CC1CCCC1)Nc1ccc2c(c1)CCC2	HCV NS3 hel inh 39, PfM18AAP inh-1 46, p97 ATPase inh 46 | p97 confirm inactive | PfM18AAP inh-2 inactive | CTSL1 counter inactive
Cc1ccccc1OCCC(=O)OCC(=O)Nc1cc(S(=O)(=O)N2CCOCC2)ccc1Cl	none
CCOC(=O)c1ccc(NC(=S)N2CCN(C(=O)C3CCCO3)CC2)cc1 (configuration not stated)	none (no result: CHOP inhibitor, p97 ATPase inh)
CC(C)[C@@H]1NC(=O)[C@H](CCCCN)NC(=O)[C@@H](Cc2c[nH]c3ccccc23)NC(=O)[C@H](Cc2ccc(O)cc2)NC(=O)[C@H](C)N(C)C(=O)[C@H](Cc2ccccc2)NC1=O	none (no result: HCV NS3 hel inh, PfM18AAP inh-1, CHOP UPR activ, UPR XBP1 act, p97 ATPase inh)
N#Cc1c(NC(=O)c2ccccc2Cl)n(Cc2ccccc2)c2nc3ccccc3nc12	HCV NS3 hel inh 41, p97 ATPase inh 38 (no result: CHOP UPR activ, UPR XBP1 act) | p97 confirm 47 | NS3 helicase cf 38 | FID counter trip inactive
NC(=O)C(=CNc1nc(-c2ccc(Cl)c(Cl)c2)cs1)C(N)=O	PfM18AAP inh-1 69, p97 ATPase inh 26 (no result: CHOP UPR activ, UPR XBP1 act) | p97 confirm 19 | PfM18AAP inh-2 53 | CTSL1 counter inactive
O=C(CCCN1C(=O)/C(=C/c2ccco2)SC1=S)Nc1ccccc1C(=O)O	HCV NS3 hel inh 46, p97 ATPase inh 22 | p97 confirm inactive | NS3 helicase cf 73 | FID counter trip inactive
CCOc1cc2[nH]c(=O)n(CCC(=O)N3CCN(c4ccccc4OC)CC3)c(=O)c2cc1OCC	none

Screening results deposited in PubChem BioAssay by several laboratories.
